According to PMC9536290 (Clinical Infectious Diseases: An Official Publication of …, 2022):
Several values for one entry are separate records, joined by “and”; a condition that tells them apart may be missing. Identical values can stand only once.

Key:
[1] = observed in other studies; cited from earlier work
[2] = system: HIV-1 with A364V mutation; assay: Phenotypic resistance of participant virus with A364V; assay type: cell-based; conditions: virus of 1 participant (200 mg) with full conversion to A364V
[3] = system: triple-mutant polymorph (R361K/V362I/L363M); conditions: cited from earlier work
[4] = system: HIV-1; assay: Phase IIa monotherapy study: antiviral effect; assay type: in vivo, HIV-1–positive, treatment-naive adults; conditions: for Plasma HIV-1 RNA change from baseline to nadir, mean (SD): n = 6; for Modeled plasma HIV-1 RNA maximum change (nadir), least squares mean (90% CI): mixed-effects model
In short: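 Randomized, double-blind, placebo-controlled oral monotherapy, once daily after a moderate-fat meal (≥400 calories, ≥120 from fat) taken 30 minutes before dosing. Part 1: 10 or 200 mg for 10 days. Part 2: 40–140 mg for 7 days, then combination ART from day 8. Plasma HIV-1 RNA endpoints were maximum change and change to day 11 (part 1) or day 8 (part 2). Maximum change was fitted by a mixed-effects linear model; dose–response by an Emax model pooling both parts (ED50).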

[5] = Phase IIa monotherapy study: plasma pharmacokinetics; assay type: in vivo, HIV-1–positive, treatment-naive adults; conditions: for Accumulation ratio AUC0-τ, geometric mean (% CVb) / Accumulation ratio Cmax, geometric mean (% CVb) / Accumulation ratio Cτ, geometric mean (% CVb): steady state vs day 1; for Tmax / AUC(0-t): human
In short: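 Oral doses were given once daily with food: part 1 for 10 days, part 2 for 7 days. Plasma drug was measured by LC-MS/MS (range 3.00–1000 ng/mL). Noncompartmental parameters were AUC0-24, Cmax and tmax on day 1, and AUC0-τ, Cmax and Cτ at steady state (day 8, 9 or 10 in part 1; day 7 in part 2). Accumulation ratios were steady state vs day 1, and dose proportionality used a power model. Participants vomiting within 1× tmax were excluded.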

[6] = 10 mg once daily, part 1 (10 days)
[7] = 40 mg once daily, part 2 (7 days)
[8] = 80 mg once daily, part 2 (7 days)
[9] = 140 mg once daily, part 2 (7 days)
[10] = 200 mg once daily, part 1 (10 days)

## C=C(C)[C@@H]1CC[C@]2(NCCN3CCS(=O)(=O)CC3)CC[C@]3(C)[C@H](CC[C@@H]4[C@@]5(C)CC=C(C6=CC[C@@](CF)(C(=O)O)CC6)C(C)(C)[C@@H]5CC[C@]43C)[C@@H]12 [GSK’254]
[1]
  Terminal phase half-life: ~ 24 hours
[2]
  Fold change in half maximal inhibitory concentration (phenotypic resistance): 132 fold
[3]; read-out: 3× protein-binding adjusted 90% effective concentration (3× PBA EC90)
  EC90: 150 nM
[3]; read-out: Half maximal effective concentration (EC50)
  EC50: 3 nM
[3]; target trough concentration
  3× protein-binding adjusted 90% effective concentration (3× PBA EC90): 0.11 µg/mL
[4]; 10 mg once daily, 10 days
  Maximum change in HIV-1 RNA: −0.4 log10
[4]; [6]
  Plasma HIV-1 RNA change from baseline to nadir, mean (SD): −0.36 (0.25) log10 copies/mL
  Modeled plasma HIV-1 RNA maximum change (nadir), least squares mean (90% CI): −0.34 (−.67 to −.00) log10 copies/mL
[4]; 10 mg once daily, part 1, Day 11, n = 6
  Plasma HIV-1 RNA change from baseline to primary endpoint, mean (SD): −0.22 (0.31) log10 copies/mL
[4]; 40 mg once daily, 7 days
  Maximum change in HIV-1 RNA: −1.2 log10
[4]; [7]
  Plasma HIV-1 RNA change from baseline to nadir, mean (SD): −1.18 (0.44) log10 copies/mL
  Modeled plasma HIV-1 RNA maximum change (nadir), least squares mean (90% CI): −1.05 (−1.29 to −.82) log10 copies/mL
[4]; 40 mg once daily, part 2, Day 8, n = 6
  Plasma HIV-1 RNA change from baseline to primary endpoint, mean (SD): −1.18 (0.44) log10 copies/mL
[4]; 80 mg once daily, 7 days
  Maximum change in HIV-1 RNA: −1.0 log10
[4]; [8]
  Plasma HIV-1 RNA change from baseline to nadir, mean (SD): −1.02 (0.33) log10 copies/mL
  Modeled plasma HIV-1 RNA maximum change (nadir), least squares mean (90% CI): −0.94 (−1.16 to −.72) log10 copies/mL
[4]; 80 mg once daily, part 2, Day 8, n = 6
  Plasma HIV-1 RNA change from baseline to primary endpoint, mean (SD): −1.02 (0.33) log10 copies/mL
[4]; 140 mg once daily, 7 days
  Maximum change in HIV-1 RNA: −1.5 log10
[4]; [9]
  Plasma HIV-1 RNA change from baseline to nadir, mean (SD): −1.49 (0.27) log10 copies/mL
  Modeled plasma HIV-1 RNA maximum change (nadir), least squares mean (90% CI): −1.49 (−1.70 to − 1.28) log10 copies/mL
[4]; 140 mg once daily, part 2, Day 8, n = 6
  Plasma HIV-1 RNA change from baseline to primary endpoint, mean (SD): −1.45 (0.24) log10 copies/mL
[4]; 200 mg once daily, 10 days
  Maximum change in HIV-1 RNA: −2.0 log10
[4]; [10]
  Plasma HIV-1 RNA change from baseline to nadir, mean (SD): −2.01 (0.33) log10 copies/mL
  Modeled plasma HIV-1 RNA maximum change (nadir), least squares mean (90% CI): −1.93 (−2.24 to −1.62) log10 copies/mL
[4]; 200 mg once daily, part 1, Day 11, n = 6
  Plasma HIV-1 RNA change from baseline to primary endpoint, mean (SD): −1.96 (0.34) log10 copies/mL
[4]; 10-mg dose
  Maximum mean decline from baseline in HIV-1 RNA: 0.36 log10
[4]; 40-mg group (n = 6)
  Participants with >1.5-log10 decline in HIV-1 RNA from baseline at Day 8: 1 participants
[4]; 140-mg group
  Maximum mean decline in HIV-1 RNA: 1.5 log10
[4]; 140-mg group (n = 6)
  Participants with >1.5-log10 decline in HIV-1 RNA from baseline at Day 8: 3 participants
[4]; 200-mg group
  Maximum mean decline in HIV-1 RNA: 2.0 log10
[4]; 200-mg group, day 11
  Decline from baseline in HIV-1 RNA at day 11 in all participants: > 1.5 log10
[4]; Emax nonlinear model, maximum change in HIV-1 RNA to day 8 vs dose, once daily
  Half maximal effective dose (ED50): 42.67 mg and 42.7 mg and ~ 43 mg
[4]; doses ≥40 mg, regardless of dosing duration
  Decline in HIV-1 RNA: ≥ 1 log10
[4]; monotherapy
  Potency as an antiviral (maximum change in HIV-1 RNA): 2 log10
[4]; part 1 (10 days dosing)
  Median time to nadir in HIV-1 RNA: 11.5 days
[4]; part 2 (7 days dosing)
  Median time to nadir in HIV-1 RNA: 8.0 days
[5]; 10 mg once daily
  Accumulation ratio AUC0-τ, geometric mean (% CVb): 1.54 (24.5)
  Accumulation ratio Cmax, geometric mean (% CVb): 0.93 (171.7)
  Accumulation ratio Cτ, geometric mean (% CVb): 1.48 (22.2)
[5]; 40 mg once daily
  Accumulation ratio AUC0-τ, geometric mean (% CVb): 2.29 (11.2)
  Accumulation ratio Cmax, geometric mean (% CVb): 2.03 (24.4)
  Accumulation ratio Cτ, geometric mean (% CVb): 2.30 (6.4)
[5]; 80 mg once daily
  Accumulation ratio AUC0-τ, geometric mean (% CVb): 1.93 (18.6)
  Accumulation ratio Cmax, geometric mean (% CVb): 1.73 (17.6)
  Accumulation ratio Cτ, geometric mean (% CVb): 1.94 (20.8)
[5]; 140 mg once daily
  Accumulation ratio Cmax, geometric mean (% CVb): 2.02 (37.5)
  Accumulation ratio Cτ, geometric mean (% CVb): 1.90 (16.0)
[5]; 200 mg once daily
  Accumulation ratio AUC0-τ, geometric mean (% CVb): 2.25 (72.1)
  Accumulation ratio Cmax, geometric mean (% CVb): 1.98 (69.4)
  Accumulation ratio Cτ, geometric mean (% CVb): 1.98 (61.2)
[5]; 10-200 mg
  Dose proportionality of plasma PK: generally dose proportional to 140 mg but non-proportional between 140 and 200 mg
[5]; plasma, oral, Median tmax across all doses, steady state, 10-200 mg
  Tmax: 4.02 to 5.48 h
[5]; plasma, po, 10 mg
  AUC(0-t): 700 ng·h/mL
[5]; plasma, po, 40 mg
  AUC(0-t): 3250 ng·h/mL
[5]; plasma, po, 80 mg
  AUC(0-t): 6120 ng·h/mL
[5]; plasma, po, 140 mg
  AUC(0-t): 14000 ng·h/mL
[5]; plasma, po, 140 mg, tmax, median (range), repeat dose 140 mg once daily, day 7 (part 2), plasma, n = 6
  Tmax: 4.08 h
[5]; plasma, po, 200 mg
  AUC(0-t): 12400 ng·h/mL
[5]; plasma, po, 200 mg, tmax, median (range), repeat dose 200 mg once daily, Day 8, 9, or 10 (part 1), plasma, n = 6
  Tmax: 5.48 h
[5]; repeat administration, steady state
  Dose proportionality power model estimated slope (90% CI) for Cτ: 1.14 (90% CI: 1.02–1.26)
[5]; repeat dose 40 mg once daily, day 7 (part 2), n = 6
  CL/F (apparent oral clearance), geometric mean (% CVb): 5360 (26.8) mL/h
[5]; repeat dose 80 mg once daily, day 7 (part 2), n = 6
  CL/F (apparent oral clearance), geometric mean (% CVb): 6765 (26.7) mL/h
[5]; repeat dose 140 mg once daily, day 7 (part 2), n = 6
  CL/F (apparent oral clearance), geometric mean (% CVb): 4779 (27.9) mL/h
[5]; repeat dose 200 mg once daily, Day 8, 9, or 10 (part 1), n = 6
  CL/F (apparent oral clearance), geometric mean (% CVb): 7159 (18.4) mL/h
[5]; repeat dose 200 mg once daily, Day 8, 9, or 10 (part 1), plasma, n = 6
  AUC0-τ, geometric mean (% CVb): 27.90 (18.4) µg∗h/mL
[5]; ≥40-mg groups (all dose groups except 10 mg)
  Mean trough concentration relative to target trough concentration: > 110 ng/mL
